A short description of data set [1]: Area under blood-concentration time curve after 10 mg/kg peroral dose in rat. The class given is ADME, organism-based. Details: dose 10 mg/kg, route oral. Conditions: in vivo, po. The method, boiled down:
(§1)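 Rats dosed orally at 10 mg/kg (n = 2–3). Cmax and t1/2 are taken from plasma. AUC covers 0–24 h. Bioavailability is the oral exposure parameter for the same dosing.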

In data set [2] the target is T1, Adenosine deaminase (Homo sapiens, UniProt P00813).
T1 sequence (P00813 whole entry): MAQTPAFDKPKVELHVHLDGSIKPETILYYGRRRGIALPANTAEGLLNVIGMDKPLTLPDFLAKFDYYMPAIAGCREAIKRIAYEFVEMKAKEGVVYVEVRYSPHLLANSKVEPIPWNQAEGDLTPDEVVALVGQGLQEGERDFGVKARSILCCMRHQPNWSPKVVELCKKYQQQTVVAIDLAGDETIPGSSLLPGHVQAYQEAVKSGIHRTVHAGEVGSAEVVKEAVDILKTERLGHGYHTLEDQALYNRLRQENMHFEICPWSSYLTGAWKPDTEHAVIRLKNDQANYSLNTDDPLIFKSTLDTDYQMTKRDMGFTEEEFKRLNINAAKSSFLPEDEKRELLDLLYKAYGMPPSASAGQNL
In words: Inhibitory concentration against adenosine deaminase.

A short description of data set [3]: Maximum plasma concentration after peroral administration of 10 mg/kg in rat. It is filed as ADME, organism-based. Details: dose 10 mg/kg, route oral. The conditions noted are these: po. The method, boiled down:
as §1

A short description of data set [4]: In vitro clearance in dog liver microsomes. The class given is ADME, Canis lupus familiaris, Microsome. (In general: Microsomes from liver hold many membrane-bound enzymes, among them those of drug oxidation.)
The test system of data set [5] is Mus musculus. In words: Antitumor activity (10 mg/kg, p.o., b.i.d.) on lymphoma U-937 tumor growth inoculated in mice. It is filed as functional. The procedure, abridged:
(§2)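 SCID mice bearing U-937 lymphoma. Inhibitor given orally as HCl salt, either once (u.i.d.) or twice (b.i.d.) daily, in combination with the antitumor nucleoside AraA. Read-out was median survival time in days, compared with an untreated control group and an AraA-alone arm (10 mg/kg).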

A short description of data set [6]: Plasma half life (10 mg/kg, p.o.) in rat. It is filed as ADME, organism-based. Conditions: po. The method, boiled down: as §1
Data set [7] can be described thus: In vitro clearance in rat liver microsomes. The conditions noted are these: read-out: Clearance. It is filed as ADME, Microsome.
The subject of data set [8] is Mus musculus. In words: Antitumor activity (0.25 mg/kg, i.p.) on lymphoma U-937 tumor growth inoculated in mice. The class given is functional. The method, boiled down: (§3)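 SCID mouse U-937 lymphoma model. Pentostatin given intraperitoneally once daily. Efficacy read as median survival time in days, relative to a control group.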
Data set [9] has as its system Mus musculus. In words: Antitumor activity (2.5, i.p.) on lymphoma U-937 tumor growth inoculated in mice. The class given is functional. The method, boiled down: as §3
Data set [10] has as its system Mus musculus. In words: Antitumor activity (10 mg/kg, p.o., b.i.d.) expressed as median survival time is its ability to inhibit lymphoma U-937 tumor growth inoculated in mice. It is filed as functional. The method, boiled down:
as §2

The species entered for data set [11] is Rattus norvegicus. In words: Peroral dose showing antiinflammatory effect in adjuvant arthritis model in rats. It is filed as functional. The conditions noted are these: po. The procedure, abridged: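 Rat adjuvant arthritis model with oral dosing. Anti-inflammatory potency is reported as ED30 in mg/kg po.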
Data set [12] relates to Mus musculus. In words: Antitumor activity (32 mg/kg, p.o., b.i.d.) expressed as median survival time is its ability to inhibit lymphoma U-937 tumor growth inoculated in mice. It is filed as functional. The method, boiled down:
as §2

The test system of data set [13] is Rattus norvegicus. In words: (§4) Oral bioavailability in rat (dose 10 mg/kg). It is filed as functional, organism-based. The method, boiled down:
as §1

Data set [14] in a line: Oral bioavailability in dog (dose 10 mg/kg). It is filed as ADME, organism-based, Canis lupus familiaris. The conditions noted are these: in vivo. The method, boiled down: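 Dogs dosed orally at 10 mg/kg (n = 2–3). Oral bioavailability was determined.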
Data set [15] can be described thus: In vitro clearance in human liver microsomes. The class given is ADME, Microsome. The conditions noted are these: read-out: Clearance.
Data set [16] deals with Mus musculus. In words: Antitumor activity (10 mg/kg, p.o., u.i.d.) expressed as median survival time is its ability to inhibit lymphoma U-937 tumor growth inoculated in mice. The class given is functional. The method, boiled down:
as §2

A short description of data set [17]: as §4. Conditions: in vivo. The class given is ADME, organism-based. The method, boiled down:
as §1

Data set [18] has as its system Mus musculus. In words: Antitumor activity (32 mg/kg, p.o., u.i.d.) expressed as median survival time is its ability to inhibit lymphoma U-937 tumor growth inoculated in mice. It is filed as functional. The method, boiled down: as §2

Where “and” joins values, the source holds several entries; their conditions need not be identical. Identical values can stand only once.

The record followed here is ChEMBL document CHEMBL1140324, “Rational design of non-nucleoside, potent, and orally bioavailable adenosine deaminase inhibitors: predicting enzyme conformational change and metabolism” (J Med Chem, 2005).

Broadly, the AUC is the area under the concentration-time curve, a measure of exposure. A high value points to more exposure. One may read the IC50 as the concentration that inhibits the measured activity by half. Lower therefore signals inhibition by little substance. What is called Cmax is the peak of the concentration-time curve. For `C[C@H](O)[C@@H](CCc1cccc2ccccc12)n1cnc(C(N)=O)c1`, in data set [1], the AUC amounted to 1370 ng·h/mL. Inhibition in data set [2] was half-maximal at 16 nM (IC50). For the same molecule, the Cmax in [3] turned out to be 1250 ng/mL. The Clearance in data set [4] came out at 30 mL/min/kg.

The molecule `Nc1ncnc2c1ncn2[C@@H]1O[C@H](CO)[C@@H](O)[C@@H]1O` [VIDARABINE] gave an MST in data set [5] of 34 days.

What is called half-life is how long it takes for the measured level to halve. High values mean slow decline, low ones rapid decline. `Cn1cc(CC[C@H](CO)n2cnc(C(N)=O)c2)c2cc(OCCCc3ccc(Cl)cc3)ccc21`: in [6], the half-life is 1.09 h. The molecule further returned an area under the curve (AUC) in data set [1] of 260 ng·h/mL. Moreover, the 50% inhibitory concentration (IC50) in [2] was 6.7 nM. Besides, in [3], the Cmax came out at 210 ng/mL. Moreover, the CLint scaled in data set [7] amounted to 643 mL/min/kg.

`NC(=O)c1cn(C(CO)CCc2cccc3ccccc23)cn1` (configuration not stated) gave an IC50 in [2] of 570 nM.

`OC[C@H]1O[C@@H](n2cnc3c2N=CNC[C@H]3O)C[C@@H]1O` [PENTOSTATIN]: the MST in [8] came to 34 days; in [9], 42.5 days.

Molecule `C[C@H](O)[C@@H](CCc1cccc(Cl)c1Cl)n1cnc(C(N)=O)c1` showed an AUC in [1] of 2110 ng·h/mL. The molecule further came in with an IC50 in data set [2] of 15 nM. The same molecule displayed a Cmax in [3] of 1630 ng/mL. The MST was 34 days in [10]; 42.5 days and 38 days in [12]. For the same molecule, in data set [4], the Clearance was determined as 21 mL/min/kg. Moreover, the ED30 in data set [11] was determined as 1.6 mg/kg.

In data set [6], `C[C@H](O)[C@@H](CCc1cccc2nc(-c3ccc(Cl)cc3)oc12)n1cnc(C(N)=O)c1` gave a half-life of 3.45 h. Also, the figures for the bioavailability in data set [13] and in [14] were 52% and 50%, respectively. In data set [1], this molecule came in with an AUC of 29600 ng·h/mL. In data set [3], the Cmax is 5580 ng/mL. In addition, the CLint scaled in data set [7] came out at 131 mL/min/kg; in data set [15], 34 mL/min/kg. In [4], the Clearance is 6 mL/min/kg. For the same molecule, the ED30 in data set [11] stood at 0.6 mg/kg.

In data set [6], `C[C@H](O)[C@@H](CCc1cccc2oc(-c3ccc(Cl)cc3)nc12)n1cnc(C(N)=O)c1` showed a half-life of 1.87 h. In [1], this molecule returned an AUC of 56200 ng·h/mL. In addition, the MST in data set [16] came to 43 days; in [18], 45.5 days. The IC50 in data set [2] came out at 8.7 nM. Further, in data set [3], the Cmax amounted to 14700 ng/mL. Further, the bioavailability in [17] was found to be 86%; in data set [14] it was 81%. For the same molecule, the results for the CLint scaled in data set [7] and in data set [15] were 50 mL/min/kg and 12 mL/min/kg, respectively. The molecule further showed a Clearance in data set [4] of 6.2 mL/min/kg. For the same molecule, the ED30 in data set [11] was 0.3 mg/kg.

`NC(N)=Nc1nc(-c2ccc(CNc3nc4ccccc4[nH]3)s2)cs1`: the IC50 in [2] was 700 nM.
